The results in this text go back to ChEMBL document CHEMBL1122658, “Amnesia-reversal activity of a series of N-[(disubstituted-amino)alkyl] -2-oxo-1-pyrrolidineacetamides, including pramiracetam” (1984).

Assay [1] relates to Mus musculus. Nature of the assay: Ability to reverse electroconvulsive shock induced amnesia in mice, after administering intraperitoneally at a dose of 20.0 mg/kg. Type of assay: functional. Particulars: route intraperitoneal. Put shortly: (§1)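 Male CF-1 mice (20-25 g), five groups of 20, trained in one trial on step-through inhibitory avoidance (darkened chamber). ECS given 2 h after training. Test drug or vehicle placebo injected ip 2 h after ECS, 1 h before retention test. Entry into box within 60 s scored as amnesia. % reversal = (drug − base-line ECS+placebo)/(ceiling no-ECS+placebo − base-line) ×100.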

Assay [2] has as its system Mus musculus. Description: Ability to reverse electroconvulsive shock induced amnesia in mice, after administering intraperitoneally at a dose of 2.5 mg/kg. Particulars: route intraperitoneal. It is filed as functional. The essentials: as §1
For assay [3], the system named is Mus musculus. Nature of the assay: Compound was evaluated for the ability to reverse electroconvulsive shock (ECS) induced amnesia in mice, after administering intraperitoneally, at a dose of 80.0 mg/kg; 18 of 20 mice died at this dose. Particulars: route intraperitoneal. It is filed as functional. The essentials: as §1
In assay [4] the test system is Mus musculus. Nature of the assay: Ability to reverse electroconvulsive shock induced amnesia in mice, after administering intraperitoneally at a dose of 1.25 mg/kg. Type of assay: functional. Particulars: route intraperitoneal. Put shortly: as §1
The subject of assay [5] is Mus musculus. Nature of the assay: Ability to reverse electroconvulsive shock (ECS) induced amnesia in mice, after administering intraperitoneally, at a dose of 5 mg/kg. It is filed as functional. Particulars: route intraperitoneal. The essentials:
as §1

Assay [6] relates to Mus musculus. Nature of the assay: Ability to reverse electroconvulsive shock (ECS) induced amnesia in mice, after administering intraperitoneally, at a dose of 10.0 mg/kg. Type of assay: functional. Particulars: route intraperitoneal. The essentials: as §1
Assay [7] has as its system Mus musculus. Description: Ability to reverse electroconvulsive shock induced amnesia in mice, after administering intraperitoneally at a dose of 5 mg/kg. It is filed as functional. Particulars: route intraperitoneal. The essentials: as §1
The subject of assay [8] is Mus musculus. Description: Ability to reverse electroconvulsive shock (ECS) induced amnesia in mice, after administering intraperitoneally, at a dose of 160 mg/kg. Type of assay: functional. Particulars: route intraperitoneal. Put shortly: as §1
The test system of assay [9] is Mus musculus. Nature of the assay: Compound was evaluated for the ability to reverse electroconvulsive shock (ECS) induced amnesia in mice, after administering intraperitoneally, at a dose of 320.0 mg/kg; 18 of 20 mice died at this dose before completion of the test. It is filed as functional, organism-based. Also on record: dose 320 mg/kg. The essentials:
as §1

Assay [10] concerns Mus musculus. Description: Ability to reverse electroconvulsive shock (ECS) induced amnesia in mice, after administering intraperitoneally, at a dose of 80 mg/kg. Type of assay: functional. Particulars: route intraperitoneal. Put shortly:
as §1

Assay [11] deals with Mus musculus. Description: Ability to reverse electroconvulsive shock induced amnesia in mice, after administering intraperitoneally at a dose of 20 mg/kg. Type of assay: functional. Particulars: route intraperitoneal. The essentials:
as §1

The subject of assay [12] is Mus musculus. Description: Compound was evaluated for the ability to reverse electroconvulsive shock (ECS) induced amnesia in mice, after administering intraperitoneally, at a dose of 5 mg/kg. Type of assay: functional. Particulars: route intraperitoneal. The essentials: as §1
Assay [13] deals with Mus musculus. Description: Compound was evaluated for the ability to reverse electroconvulsive shock (ECS) induced amnesia in mice, after administering intraperitoneally, at a dose of 10 mg/kg. Type of assay: functional. Particulars: route intraperitoneal. The essentials: as §1
For assay [14], the system named is Mus musculus. Description: Compound was evaluated for the ability to reverse electroconvulsive shock (ECS) induced amnesia in mice, after administering intraperitoneally, at a dose of 40 mg/kg. Particulars: route intraperitoneal. Type of assay: functional. The essentials: as §1
The subject of assay [15] is Mus musculus. Description: Compound was evaluated for the ability to reverse electroconvulsive shock (ECS) induced amnesia in mice, after administering intraperitoneally, at a dose of 40.0 mg/kg. It is filed as functional. Particulars: route intraperitoneal. The essentials:
as §1

For assay [16], the system named is Mus musculus. Description: Ability to reverse electroconvulsive shock (ECS) induced amnesia in mice, after administering intraperitoneally, at a dose of 0.63 mg/kg. Type of assay: functional. Particulars: route intraperitoneal. Put shortly:
as §1

Assay [17] deals with Mus musculus. Nature of the assay: Ability to reverse electroconvulsive shock (ECS) induced amnesia in mice, after administering intraperitoneally, at a dose of 80.0 mg/kg. Particulars: route intraperitoneal. Type of assay: functional. Put shortly:
as §1

The test system of assay [18] is Mus musculus. Nature of the assay: Compound was evaluated for the ability to reverse electroconvulsive shock (ECS) induced amnesia in mice, after administering intraperitoneally, at a dose of 320 mg/kg. Particulars: route intraperitoneal. Type of assay: functional. Put shortly: as §1
Assay [19] concerns Mus musculus. Nature of the assay: Ability to reverse electroconvulsive shock (ECS) induced amnesia in mice, after administering intraperitoneally, at a dose of 0.31 mg/kg. It is filed as functional. Particulars: route intraperitoneal. The essentials: as §1
The subject of assay [20] is Mus musculus. Description: Compound was evaluated for the ability to reverse electroconvulsive shock (ECS) induced amnesia in mice, after administering intraperitoneally, at a dose of […] mg/kg. It is filed as functional. Put shortly: as §1

Where “and” joins values, the source holds several entries; their conditions need not be identical. Identical values can stand only once.

As to `CCC1CCC(=O)N1CC(=O)NCCCN1C(C)CCCC1C` (configuration not stated), the Amnesia reversal stood at 42% in assay [1]; 50% in [2]; 42% in [3]; 20% in [4]; 50% in assay [5].

As to `N[C@@H]1C[C@H]1c1ccccc1.N[C@H]1C[C@@H]1c1ccccc1` [TRANYLCYPROMINE], the Amnesia reversal in [2] stood at 5%; in [6] it was 10%; in assay [4] it was 10%; in assay [7] it was 15%.

In the case of `CC1CCCC(C)N1CCCCNC(=O)CN1CCCC1=O` (configuration not stated), the Amnesia reversal is listed as 60% in assay [8]; 18 of 20 mice died at this dose before completion of the test in [9]; 50% in assay [7]; 100% in assay [10]; 60% in assay [11].

With `CC1CCCC(C)N1CCCNC(=O)CN1CCC(c2ccccc2)C1=O` (configuration not stated), the Amnesia reversal in [12] turned out to be 50%; in assay [10], 0%; in [11] it was 67%.

Turning to `CCC1(C)CC(=O)NC1=O` (configuration not stated) [ETHOSUXIMIDE], the Amnesia reversal came to 10% in assay [8]; 15% in assay [13]; 10% in assay [10]; 10% in assay [14]; 12% in [11].

Turning to `CN(C)CCCN1c2ccccc2CCc2ccccc21` [IMIPRAMINE], the Amnesia reversal in assay [13] turned out to be 10%; in [7], 10%; in assay [11] it was 5%; in assay [15] it was 15%.

In the case of `[Cl-].[Li+]` [CHLOROLITHIUM], the Amnesia reversal in assay [1] came to 25%; in assay [16], 15%; in assay [2], 15%; in [6] it was 30%; in assay [4] it was 10%; in assay [7], 15%. Further, the Amnesia reversal in assay [10] is 20%; in [14] it was 30%.

With `C1CCc2nnnn2CC1` [PENTYLENETETRAZOL], the Amnesia reversal in assay [13] turned out to be 10%; in assay [2], 15%; in assay [7] it was 20%; in [14], 15%; in assay [11], 15%.

On to `NC1=NC(=O)C(c2ccccc2)O1` (configuration not stated) [PEMOLINE], for which the Amnesia reversal is given as 56% in [13]; 20% in assay [2]; 44% in [11]; 56% in assay [15]; 20% in assay [5].

As to `CCC1CCC(=O)N1CC(=O)NCCN(C(C)C)C(C)C` (configuration not stated), the Amnesia reversal in assay [1] was found to be 17%; in assay [16], 20%; in [2], 58%; in assay [6], 60%; in [4] it was 20%; in [7] it was 58%.

For `COC(=O)C(c1ccccc1)C1CCCCN1` (configuration not stated) [METHYLPHENIDATE], the Amnesia reversal in assay [1] was found to be 15%; in assay [2] it was 10%; in [6], 10%; in [4] it was 15%; in assay [7], 15%.

`CC(C)(CNC(=O)CN1CCCC1=O)N1CCCCC1`: the Amnesia reversal came to 45% in assay [8]; 27% in assay [1]; 55% in [17]; 27% in [18]; 18% in assay [7]; 73% in assay [14].

With `Cn1c(=O)c2c(ncn2C)n(C)c1=O` [CAFFEINE], the Amnesia reversal is 10% in [19]; 5% in assay [16]; 10% in [2]; 0% in assay [4]; 0% in assay [5].

In the case of `NC(=O)CN1CCCC1=O` [PIRACETAM], the Amnesia reversal in assay [12] is 15%; in assay [10] (80 mg/kg) it was 15% and 10%; in [11], 20%; in [5] it was 10%.

Take `CC(C)CN(CCNC(=O)CN1CCCC1=O)CC(C)C`: the Amnesia reversal in assay [1] stood at 25%; in assay [17] it was 15%; in assay [2], 33%; in assay [6] it was 25%; in assay [4], 25%; in assay [7], 54%.

For the compound `C=C(C)[C@@H]1[C@H]2OC(=O)[C@@H]1[C@]1(O)C[C@H]3OC34C(=O)O[C@H]2[C@@]41C.CC(C)(O)[C@@H]1[C@H]2OC(=O)[C@@H]1[C@]1(O)C[C@H]3OC34C(=O)O[C@H]2[C@@]41C` (some centres not stated) [PICROTOXIN], the Amnesia reversal in assay [19], in assay [16], in [2], in [4] and in assay [7] was 5% in each case.

In the case of `CC1CCCCN1CCCNC(=O)CN1CCCC1=O` (configuration not stated), the Amnesia reversal in assay [1] was 33%; in [16] it was 0%; in [20], 10%; in assay [17], 17%; in assay [4] it was 0%; in [7], 33%.

As to `O=C(CN1CCCC1=O)NCCCN1CCOCC1`, the Amnesia reversal in assay [8] is reported as 54%; in [1], 17%; in assay [17], 58%; in assay [18] it was 15%; in assay [7] it was 0%.
